Ecoli rRNA inh: reduced GFP signal of wild-type E. coli, primary screen, bacterial rRNA inhibitor project, GFP/RFP fluorescence, OD600, single point | E. coli WT GFP vs humanized-ribosome RFP mutants, 24 h; stronger effect = lower value; DMSO median 0, no signal -100 | 350,000 tested, 1.6% active | AID 720706, 2013 | GFP signal change (wild-type ribosome), % (no concentration beside the values);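 active means significant combined selectivity score with lowered wild-type GFP, culture density cut under 30%, mutant RFP and density less affected; inactive means any of these conditions unmet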
ERAP1 HTS inh: human ERAP1 aminopeptidase inhibitors, primary screen, biochemical, single point, plate reader. AID 652197, 2013. inhibition, % at 10.7 µM. 340,000 tested, 0.15% active. recombinant ERAP1, Leu-AMC fluorescence, 60 min;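 active means mean replicate inhibition of at least 30%, or all replicates individually reaching that 30% level; inactive means mean below 30% and not every replicate reaching it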;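 further: 0% = neutral control wells and 100% = L-leucinethiol positive control wells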
Target sequence (Q9NZ08 whole entry, looked up): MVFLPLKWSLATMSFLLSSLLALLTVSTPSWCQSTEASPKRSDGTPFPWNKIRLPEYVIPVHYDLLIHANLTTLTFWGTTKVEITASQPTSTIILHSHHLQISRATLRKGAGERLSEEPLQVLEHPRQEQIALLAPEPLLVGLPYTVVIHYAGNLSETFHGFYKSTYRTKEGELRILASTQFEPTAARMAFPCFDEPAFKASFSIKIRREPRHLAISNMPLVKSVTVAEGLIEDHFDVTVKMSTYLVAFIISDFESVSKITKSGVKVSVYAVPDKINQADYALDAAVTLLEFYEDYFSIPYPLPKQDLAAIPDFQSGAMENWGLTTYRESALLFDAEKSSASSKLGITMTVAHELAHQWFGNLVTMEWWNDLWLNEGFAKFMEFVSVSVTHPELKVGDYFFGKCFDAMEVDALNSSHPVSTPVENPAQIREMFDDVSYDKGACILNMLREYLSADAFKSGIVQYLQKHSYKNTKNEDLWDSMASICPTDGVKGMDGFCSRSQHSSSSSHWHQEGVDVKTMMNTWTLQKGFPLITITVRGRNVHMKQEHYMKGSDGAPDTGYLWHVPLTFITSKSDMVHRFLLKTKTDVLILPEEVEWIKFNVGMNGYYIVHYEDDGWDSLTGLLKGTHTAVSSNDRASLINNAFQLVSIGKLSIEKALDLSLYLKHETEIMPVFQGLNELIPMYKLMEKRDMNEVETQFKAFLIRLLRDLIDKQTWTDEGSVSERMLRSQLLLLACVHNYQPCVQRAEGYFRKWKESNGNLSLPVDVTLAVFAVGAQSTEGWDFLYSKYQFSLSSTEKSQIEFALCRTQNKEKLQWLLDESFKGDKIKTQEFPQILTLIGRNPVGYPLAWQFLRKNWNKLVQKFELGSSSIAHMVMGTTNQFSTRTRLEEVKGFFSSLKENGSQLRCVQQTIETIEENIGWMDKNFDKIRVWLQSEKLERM
Cneo AK release: Cryptococcus neoformans cell lysis inducers, primary screen, AK release luminescence, single concentration | C. neoformans lysis, adenylate kinase release luminescence, 4 h; normalised: neutral wells 0, clomiphene wells 100 | lysis activity, % at 15 µM | 360,000 tested, 0.2% active;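 active means mean lysis activity across replicates of at least 80%, whatever share of replicates individually reach that level; inactive means mean lysis activity below 80%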
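Material – log-phase Cryptococcus neoformans yeast cells · Input – 5 × 10^6 yeast cells/mL · Medium – fresh YPD growth medium · Doses – single compound concentration per well · Timing – static 4 h at 37 °C with compound, 1 h detection · Detection – adenylate kinase release luminescence · Read-out – signal increase indicating cell lysis · Control set – Clomiphene as positive lysis control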
PGC1a acetyl inh: inhibitors of PGC1a acetylation signal, primary screen, cell-based, U2OS, AlphaScreen, inhibitor mode | 350,000 tested, 0.17% active | AID 651687, 2012 | inhibition, % at 15.6 µM | AlphaScreen anti-acetyl-lysine; with virally co-expressed GCN5 acetyltransferase;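 active means every replicate shows inhibition of at least 40%; inconclusive means mean inhibition at least 40% but some replicate below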;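 further: 0% = neutral control wells and 100% = positive control wells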
FGF22 binding: binders of human FGF22 protein, primary screen, FGF22 synaptogenesis inhibitor project, biophysical, thermal shift, single point; 340,000 tested, 1.5% active; recombinant FGF22 thermal shift, SYPRO orange fluorescence; percent of sucrose octasulfate shift, DMSO zero; activity (Tm shift, normalised), % at 9.99 µM;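 active means mean Tm shift, scaled 0 neutral to 100 positive control, at about 1.3% or above, every replicate too, limit read from the data; inconclusive means no clear call, values can overlap the other calls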
HIV Env fusion: inhibitors of HIV-1 Env-driven cell-cell fusion, primary screen, HeLa-JRFL effector, CEM21 target cells, luciferase; inhibition, % at 12.3 µM; 360,000 tested, 1.1% active; AID 651610, 2012;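 active means mean replicate inhibition score of at least 50 and every replicate individually at or above 50; inconclusive means only one of the two criteria met; inactive means mean below 50 and not all replicates reaching 50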;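 further: 0% = plate neutral controls and 100% = maraviroc near 300 nM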
AID977621: growth inhibition of wild-type GFP E. coli, dose response, H69 mutant RFP, cherry-pick; activity change, negative = inhibition at 50 µM; shares compounds with Ecoli rRNA inh; E. coli wild-type GFP strain growth, fluorescence, 24 h; 1,900 tested, under 10 active;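 active means Wild-type ribosome reporter drop at least double the humanized mutant ribosome reporter drop, growth loss under a set limit; inconclusive means no clear call, values can overlap the other calls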;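 further: wild-type GFP and H69 mutant RFP strains grown together 50/50 in each well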
AID977628: E. coli growth inhibition, wild-type GFP versus h24 humanized RFP strain, dose response, h24 mutant RFP vs wild-type GFP, cherry-pick; shares compounds with Ecoli rRNA inh; 1,900 tested, under 10 active; activity change, negative = inhibition at 50 µM; E. coli WT GFP strain growth, fluorescence, 24 h;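 active means compound lowering the normal-ribosome reporter at least twice as much as the humanized-ribosome reporter, growth loss under a set limit; inconclusive means no clear call, values can overlap the other calls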;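 further: wild-type GFP and h24 humanized RFP strains co-cultured 1 to 1 per well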
* marks the source's active call; other numbers are inactive results; ! = not confirmed by another sample; [ ] = another dose, or the depositor's remark. Most compounds without a hit are left out; they make up all but 3.5% or so of the library.

Screening C[C@@H]1CN(C(=O)OC(C)(C)C)CCN1c1ccc(N2CC[C@H](O)C2)c(C#N)c1 returned Ecoli rRNA inh -11.6, ERAP1 HTS inh 4.7, FGF22 binding 0.0 and HIV Env fusion -27.0.
`Cc1noc(C)c1S(=O)(=O)N(Cc1ccccc1)C(C)C` gave Ecoli rRNA inh -18.9*, ERAP1 HTS inh -2.1, Cneo AK release -0.3, PGC1a acetyl inh -13.9, FGF22 binding -0.3, HIV Env fusion 11.4, AID977621 2.39 and AID977628 -6.83.
CCCS(=O)(=O)c1c(S(=O)(=O)CCC)c2c(C)cccn2c1C(N)=O was read as Cneo AK release -0.6.
For COc1ccccc1-c1ccc2c(c1)C(C)(Cc1cc(Cl)ccc1C(F)(F)F)C(=O)N2 (stereo unspecified) the results were Ecoli rRNA inh 12.2, ERAP1 HTS inh 3.7, Cneo AK release -0.1, FGF22 binding -0.1 and HIV Env fusion -3.3.
O=c1ccc(-c2nc3cc(Cl)ccc3n2Cc2ccccc2)c[nH]1 was read as Ecoli rRNA inh -20.6, ERAP1 HTS inh -5.5, PGC1a acetyl inh -10.9 and HIV Env fusion 1.1.
COc1ccc(S(=O)(=O)Nc2ccc3c(c2)C(=O)N([C@H](C)CO)C[C@@H](C)[C@@H](CN(C)S(=O)(=O)c2cccs2)O3)cc1 was read as Ecoli rRNA inh 1.2, ERAP1 HTS inh -1.4, Cneo AK release -0.8, PGC1a acetyl inh -5.4, FGF22 binding -0.3 and HIV Env fusion -11.6[16.7 µM].
Cc1noc(NS(=O)(=O)c2ccc(NC(=O)c3cc(-c4ccccc4Cl)nc4ccccc34)cc2)c1C was read as Ecoli rRNA inh -23.9*, ERAP1 HTS inh -6.0, HIV Env fusion 13.5 and AID977621 -15.5.
C[C@H]1CN([C@@H](C)CO)C(=O)Cc2cc(NS(=O)(=O)c3cn(C)cn3)ccc2O[C@H]1CN(C)Cc1ccc(Oc2ccccc2)cc1 was read as Ecoli rRNA inh 0.6, ERAP1 HTS inh 2.2, Cneo AK release 0.4, PGC1a acetyl inh 6.8, FGF22 binding -0.1 and HIV Env fusion -9.9[16.7 µM].
Screening Cc1ccc2c(c1)c1c3n2CCN(C(=O)CCl)C3CCC1 (stereo unspecified) returned Ecoli rRNA inh 8.5, ERAP1 HTS inh -0.1, Cneo AK release -0.6, FGF22 binding -0.1 and HIV Env fusion -48.2.
COc1ccccc1N1CCN(c2ncc(C(=O)N3CCN(c4cccc(Cl)c4)CC3)c3ccccc23)CC1 was read as Ecoli rRNA inh 18.8, ERAP1 HTS inh 1.7, PGC1a acetyl inh 0.5, FGF22 binding 0.2 and HIV Env fusion 40.2.
CCCN(CC(=O)Nc1ccccc1C)C(=O)C1CCCN(C(=O)c2ccc(Cl)cc2)C1 (stereo unspecified) was read as Ecoli rRNA inh 1.7, ERAP1 HTS inh -1.2, Cneo AK release 0.5, PGC1a acetyl inh 3.2 and FGF22 binding -0.3.
For O=C(Nc1ncccn1)c1ccc([N+](=O)[O-])o1 the results were Ecoli rRNA inh -17.7*, ERAP1 HTS inh -5.0, FGF22 binding 0.1, HIV Env fusion -7.3, AID977621 -7.38 and AID977628 inconclusive.
CCOC(=O)c1nn(-c2ccccc2)c(-c2ccccc2)c1C(=O)c1ccccc1 was read as Cneo AK release -2.7 and PGC1a acetyl inh 1.3.
`CCOc1cc(/C=C(\CC(=O)O)c2nc3ccccc3s2)ccc1OC` gave Ecoli rRNA inh -20.5*, ERAP1 HTS inh 3.4, FGF22 binding -0.5, HIV Env fusion -13.4, AID977621 -8.04 and AID977628 -11.7.
Screening Cc1ccc(Nc2nc(C(=O)NCC3CCCO3)cs2)cc1 (stereo unspecified) returned Ecoli rRNA inh -42.4*, ERAP1 HTS inh 0.2, PGC1a acetyl inh -4.4, FGF22 binding 0.0, HIV Env fusion 25.7, AID977621 3.49 and AID977628 -3.15.
C[C@H](CO)N1C[C@H](C)[C@H](CN(C)Cc2ccncc2)Oc2ncc(C#Cc3cccnc3)cc2C1=O was read as Ecoli rRNA inh -2.6, ERAP1 HTS inh -2.2, Cneo AK release -0.9, PGC1a acetyl inh -0.1, FGF22 binding 0.0 and HIV Env fusion -4.1[16.7 µM].
S=C1SCN(Cc2cccnc2)CN1Cc1cccnc1 was read as Ecoli rRNA inh -29.0*, ERAP1 HTS inh -3.8, PGC1a acetyl inh -1.3, FGF22 binding -0.1, HIV Env fusion -3.1, AID977621 -15.4 and AID977628 -21.7.
COc1ccc(Nc2nc(NCCO)nc(N3CCCC3)n2)cc1 was read as Ecoli rRNA inh -16.1*, ERAP1 HTS inh -3.1, Cneo AK release 1.2, FGF22 binding -0.1, HIV Env fusion 7.9, AID977621 -12.7 and AID977628 inconclusive.
`c1ccc(Sc2ncnc3ccccc23)cc1` gave Ecoli rRNA inh -17.9*, ERAP1 HTS inh -0.5, Cneo AK release 2.2, PGC1a acetyl inh -29.0, FGF22 binding 0.0, HIV Env fusion 18.6 and AID977628 inconclusive.
Screening COc1ccc(NC(=O)c2cccc(Oc3ccc([N+](=O)[O-])cc3Cl)c2)cc1 returned Ecoli rRNA inh -24.0*, ERAP1 HTS inh -2.5, FGF22 binding 0.9, HIV Env fusion -4.7, AID977621 1.75 and AID977628 -2.15.
Screening COc1cccc(NC(=O)CN(C)C(=O)CCCc2c[nH]c3ccccc23)c1 returned Ecoli rRNA inh -12.7, ERAP1 HTS inh 1.6, Cneo AK release -2.3, PGC1a acetyl inh -11.0, FGF22 binding 0.4 and HIV Env fusion 13.9.
For O=S1(=O)N[C@H](Cc2ccccc2)COc2cc(N3CCSCC3)ccc21 the results were Ecoli rRNA inh -16.5*, FGF22 binding -0.1, HIV Env fusion -48.0, AID977621 -0.847 and AID977628 -10.2.
`COc1ccccc1C1CCN(Cc2cccc([N+](=O)[O-])c2)CC1` gave Ecoli rRNA inh -24.4*, ERAP1 HTS inh -8.3, FGF22 binding 0.1, HIV Env fusion -15.0 and AID977628 inconclusive.
For Cc1cccc(OCc2nnc(SCC(=O)N3c4ccccc4CCc4ccccc43)o2)c1 the results were Ecoli rRNA inh -7.1, Cneo AK release -1.3, PGC1a acetyl inh -10.1, FGF22 binding 0.4 and HIV Env fusion -6.1.
